Measurements published in ChEMBL document CHEMBL1914395, “Design, synthesis, and biological evaluation of callophycin A and analogues as potential chemopreventive and anticancer agents” (Bioorg Med Chem, 2011).

Experiments:
[1] = biological target: NAD(P)H dehydrogenase [quinone] 1 (Mus musculus) (UniProt Q64669); assay: Induction of quinone reductase 1 activity in mouse Hepa-1c1c7 cells at 50 uM by MTT assay relative to untreated control; assay type: cell-based
Outline: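 Hepa 1c1c7 murine hepatoma cells treated with compound at 50 μM. QR1 measured by NADPH-dependent, menadiol-mediated reduction of MTT to formazan. Protein measured by crystal violet staining of identical plates. Specific activity is nmol formazan per mg protein per min. Induction ratio is treated versus DMSO-treated control.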

[2] = biological target: NAD(P)H dehydrogenase [quinone] 1 (Mus musculus) (UniProt Q64669); assay: Induction of quinone reductase 1 activity in mouse Hepa-1c1c7 cells assessed as cell survival at 50 uM by MTT assay relative to control; assay type: cell-based
Aromatase [3] = biological target: T1, Aromatase (Homo sapiens, UniProt P11511); assay: Inhibition of aromatase at 50 uM after 10 mins preincubation by plate reader relative to control
T1 sequence (P11511 whole entry): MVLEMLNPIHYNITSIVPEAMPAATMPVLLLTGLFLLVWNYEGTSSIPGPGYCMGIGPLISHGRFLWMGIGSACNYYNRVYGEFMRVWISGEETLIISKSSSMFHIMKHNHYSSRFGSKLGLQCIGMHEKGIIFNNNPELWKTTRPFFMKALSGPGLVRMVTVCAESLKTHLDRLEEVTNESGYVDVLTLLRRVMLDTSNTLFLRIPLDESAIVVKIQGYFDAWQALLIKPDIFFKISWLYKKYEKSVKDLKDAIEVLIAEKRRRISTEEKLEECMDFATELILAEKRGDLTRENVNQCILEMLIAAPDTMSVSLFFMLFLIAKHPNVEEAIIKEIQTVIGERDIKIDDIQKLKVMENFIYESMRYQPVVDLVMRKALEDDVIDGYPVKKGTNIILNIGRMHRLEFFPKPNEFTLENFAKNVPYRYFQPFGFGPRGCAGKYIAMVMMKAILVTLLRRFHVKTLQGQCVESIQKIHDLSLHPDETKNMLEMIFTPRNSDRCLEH
Outline: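 CYP19 enzyme. Compound pre-incubated 10 min with an NADPH-regenerating system (NADP+, glucose 6-phosphate, G6PDH, MgCl2, albumin) in 50 mM potassium phosphate pH 7.4. Enzyme and 0.4 μM dibenzylfluorescein substrate then added, 30 min at 37 °C. Quenched with 2 N NaOH and incubated a further 2 h at 37 °C. Fluorescence read at ex 485/em 530 nm. Compound tested at 50 μM.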

[4] = biological target: T2, Nitric oxide synthase, inducible (Mus musculus) (UniProt P29477); assay: Inhibition of iNOS-mediated nitric oxide production in LPS-stimulated mouse RAW 264.7 cells at 50 uM pretreated 15 mins before LPS challenge measured after 20 hrs relative to control; assay type: cell-based
T2 sequence (whole entry): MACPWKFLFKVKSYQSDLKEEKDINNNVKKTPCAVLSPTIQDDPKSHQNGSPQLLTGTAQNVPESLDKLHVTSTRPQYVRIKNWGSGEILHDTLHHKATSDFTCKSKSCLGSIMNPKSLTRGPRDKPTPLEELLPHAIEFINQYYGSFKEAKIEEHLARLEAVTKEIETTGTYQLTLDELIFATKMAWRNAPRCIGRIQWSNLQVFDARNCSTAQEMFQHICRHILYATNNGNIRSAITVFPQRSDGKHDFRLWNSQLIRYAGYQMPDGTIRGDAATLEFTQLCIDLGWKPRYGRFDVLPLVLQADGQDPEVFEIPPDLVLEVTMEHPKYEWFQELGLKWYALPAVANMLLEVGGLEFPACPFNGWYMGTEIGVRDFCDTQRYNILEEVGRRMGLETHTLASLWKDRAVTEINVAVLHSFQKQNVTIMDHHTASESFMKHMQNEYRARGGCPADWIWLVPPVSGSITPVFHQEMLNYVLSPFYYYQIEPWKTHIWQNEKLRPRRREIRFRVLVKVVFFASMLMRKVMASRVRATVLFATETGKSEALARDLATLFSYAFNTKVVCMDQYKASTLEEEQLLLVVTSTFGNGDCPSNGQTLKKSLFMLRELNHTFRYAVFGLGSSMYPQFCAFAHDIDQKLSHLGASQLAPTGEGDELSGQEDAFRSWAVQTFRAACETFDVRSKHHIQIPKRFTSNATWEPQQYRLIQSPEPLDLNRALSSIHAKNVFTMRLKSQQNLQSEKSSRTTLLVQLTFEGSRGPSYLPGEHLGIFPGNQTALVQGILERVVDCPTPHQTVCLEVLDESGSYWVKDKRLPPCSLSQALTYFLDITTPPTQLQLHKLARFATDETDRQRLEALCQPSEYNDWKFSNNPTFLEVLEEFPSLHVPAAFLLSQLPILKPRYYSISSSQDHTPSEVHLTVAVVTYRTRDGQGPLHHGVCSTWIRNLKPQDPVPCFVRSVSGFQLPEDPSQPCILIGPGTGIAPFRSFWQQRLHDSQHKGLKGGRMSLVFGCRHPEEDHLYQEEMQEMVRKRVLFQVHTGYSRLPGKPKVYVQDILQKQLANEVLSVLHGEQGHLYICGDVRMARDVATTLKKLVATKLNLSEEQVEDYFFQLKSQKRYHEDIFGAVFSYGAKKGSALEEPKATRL
Outline: (§1)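 RAW 264.7 cells cultured 24 h at 37°C, then given serially diluted compounds for 15 min before LPS (1 μg/mL) for 20 h. Nitrite in the medium measured with Griess reagent at 540 nm against a sodium nitrite standard curve. Cytotoxicity checked by SRB under the same conditions.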

[5] = biological target: T2, Nitric oxide synthase, inducible (Mus musculus); assay: Inhibition of iNOS-mediated nitric oxide production in LPS-stimulated mouse RAW 264.7 cells assessed as cell survival at 50 uM pretreated 15 mins before LPS challenge measured after 20 hrs relative to control; assay type: cell-based
Outline: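 RAW 264.7 cells were incubated at 37°C, 5% CO2 for 24 h. They were then exposed to compound for 15 min before LPS (1 μg/mL) was added for 20 h. Cytotoxicity was measured by SRB staining under the same conditions. Survival is expressed as % relative to vehicle-treated controls at 50 μM.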

[6] = biological target: T3, Nitric oxide synthase, inducible (Mus musculus, UniProt P29477); assay: Inhibition of iNOS-mediated nitric oxide production in LPS-stimulated mouse RAW 264.7 cells pretreated 15 mins before LPS challenge measured after 20 hrs relative to control; assay type: cell-based; outline: as §1
T3 sequence (P29477 whole entry): T2 sequence (whole entry)

HEK293 [7] = assay: Inhibition of TNF-alpha-induced NFkappaB activation in human HEK293 cells at 50 uM after 6 hrs by luciferase assay relative to control; assay type: cell-based
Outline: (§2)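 Cells incubated 6 h with TNFα plus test compound, then luciferase activity measured. Results expressed as percent of TNFα-treated control. Screening concentration 50 μM.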

HEK293 [8] = assay: Inhibition of TNF-alpha-induced NFkappaB activation in human HEK293 cells assessed as cell survival at 50 uM after 6 hrs by luciferase assay relative to control; assay type: cell-based
MCF7 [9] = assay: Antiproliferative activity against human MCF7 cells assessed as survival at 50 uM after 72 hrs by SRB assay relative to control; assay type: functional; conditions: MCF7, 72 h, read-out: Survival
Outline: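 MCF7 cells (1 × 10^4 per well) were plated onto compound and kept at 37°C, 5% CO2 for 72 h. Cells were fixed in 10% TCA for 30 min and stained with 0.4% SRB in 1% acetic acid for 30 min. Bound dye was dissolved in 10 mM Tris (pH 10.0) and read at 515 nm. Survival is given as % of DMSO-treated controls, screened at 50 μM.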

MCF7 [10] = assay: Antiproliferative activity against human MCF7 cells after 72 hrs by SRB assay; assay type: functional, cell-based; conditions: MCF7, 72 h
Outline: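 MCF7 cells, 1 × 10^4 per well, plated directly onto compounds and incubated 72 h at 37°C, 5% CO2. Fixed with 10% TCA, stained with 0.4% SRB in 1% acetic acid. Bound dye dissolved in 10 mM Tris pH 10.0, absorbance read at 515 nm. Survival expressed relative to DMSO-treated controls.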

Aromatase [11] = biological target: T1, Aromatase; assay: Inhibition of aromatase after 10 mins preincubation by plate reader relative to control
[12] = Inhibition of TNF-alpha-induced NFkappaB activation in human HEK293 cells after 6 hrs by luciferase assay; assay type: cell-based; conditions: HEK293, 6 h; outline: as §2
[13] = biological target: NAD(P)H dehydrogenase [quinone] 1 (Mus musculus) (UniProt Q64669); assay: Induction of quinone reductase 1 in mouse Hepa 1c1c7 cells assessed as concentration of compound required to double enzyme activity by MTT assay; assay type: cell-based
Outline: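 Dose-response in Hepa 1c1c7 cells, run for substances with induction ratio >2 at 50 μM. QR1 activity measured as menadiol-mediated, NADPH-dependent MTT reduction to formazan, normalised to crystal violet protein content. CD is the concentration that doubles specific activity relative to DMSO control.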

Chain of NAD(P)H dehydrogenase [quinone] 1 (Mus musculus) (Q64669 whole entry): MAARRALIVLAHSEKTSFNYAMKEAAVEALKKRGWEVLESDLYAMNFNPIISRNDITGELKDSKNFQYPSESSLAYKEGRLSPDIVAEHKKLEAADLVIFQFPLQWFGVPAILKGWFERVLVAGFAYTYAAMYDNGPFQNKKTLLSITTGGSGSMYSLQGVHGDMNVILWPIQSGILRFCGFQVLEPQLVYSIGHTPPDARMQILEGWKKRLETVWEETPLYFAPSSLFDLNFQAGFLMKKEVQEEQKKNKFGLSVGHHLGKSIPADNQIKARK

| SMILES | Ratio [1] | Survival [2] [%] | inhibition at 50 µM (Aromatase [3]) [%] | inhibition [4] [%] | Survival [5] [%] | IC50 [6] [µM] | inhibition (HEK293 [7]) [%] | Survival (HEK293 [8]) [%] | viability at 50 µM (MCF7 [9]) [%] | IC50 (MCF7 [10]) [µM] | IC50 (Aromatase [11]) [µM] | IC50 [12] [µM] | CD [13] [µM] |
| --- | --- | --- | --- | --- | --- | --- | --- | --- | --- | --- | --- | --- | --- |
| COC(=O)[C@@H]1Cc2c([nH]c3ccccc23)CN1C(=O)NC1CCCCC1 | 1.1 | 71.5 | 33 | 53.8 | 79 | 41.1 | 44.7 | 111 | 26.3 | 35.8 | – | – | – |
| O=C(O)[C@@H]1Cc2c([nH]c3ccccc23)CN1Cc1ccc(O)cc1 | 1.7 | 88.3 | 57.9 | 16 | 90.3 | – | 55 | 102 | 85.2 | – | 10.5 | – | – |
| COC(=O)[C@@H]1Cc2c([nH]c3ccccc23)CN1C(=O)NCCc1ccccc1 | 0.5 | 59.6 | 31.8 | 48.2 | 68.9 | – | 87.7 | 94.6 | 1.3 | 25.4 | – | 16.9 | – |
| COC(=O)[C@H]1Cc2c([nH]c3ccccc23)CN1C(=O)NC12CC3CC(CC(C3)C1)C2 | 0.4 | 30.6 | 39.9 | 64.7 | 63.2 | 11.7 | 36.5 | 110 | 9.9 | 14.7 | – | – | – |
| CCCCCNC(=O)N1Cc2[nH]c3ccccc3c2C[C@H]1C(=O)OC | 4.9 | 7.8 | -0.04 | 8.7 | 94.9 | – | 35.5 | 110 | 40.3 | 38.4 | – | – | 3.8 |
| COC(=O)[C@@H]1Cc2c([nH]c3ccccc23)CN1Cc1ccc(O)cc1 | 1.3 | 91.7 | 46.1 | 62.1 | 75.5 | 38.8 | 47.8 | 96 | 94.7 | – | 57.4 | – | – |
| CC[C@@]1(O)C(=O)OCc2c1cc1n(c2=O)Cc2cc3ccccc3nc2-1 [CAMPTOTHECIN] | – | – | – | – | – | – | – | – | – | 0.056 | – | – | – |
| COC(=O)[C@H]1Cc2c([nH]c3ccccc23)CN1S(=O)(=O)c1ccc(Br)cc1 | 2.1 | 83.7 | 35.5 | 3.8 | 89.7 | – | 43.7 | 154 | 30.6 | 42.1 | – | – | 29.7 |
| COC(=O)[C@H]1Cc2c([nH]c3ccccc23)CN1C(=O)NCCc1ccccc1 | 1.5 | 51.7 | 24.6 | 66.2 | 66.1 | 11 | 81.7 | 108 | 4.3 | 27.7 | – | 13.3 | – |
| C=CCOC(=O)N1Cc2[nH]c3ccccc3c2C[C@H]1C(=O)OC | 1.9 | 83.4 | 54.6 | 8.5 | 94.2 | – | 33.3 | 191 | 70.4 | – | 44.8 | – | – |
| COC(=O)[C@@H]1Cc2c([nH]c3ccccc23)CN1C(=O)NC12CC3CC(CC(C3)C1)C2 | 0.9 | 78.1 | 30.3 | 64.1 | 66.7 | 13.4 | 60.7 | 139 | 37.6 | 36.9 | – | 10.2 | – |
| COC(=O)[C@H]1Cc2c([nH]c3ccccc23)CN1S(C)(=O)=O | 1.6 | 86.3 | 40.2 | 12.9 | 79.9 | – | 42.2 | 158 | 90.9 | – | 68.1 | – | – |
| COC(=O)[C@H]1Cc2c([nH]c3ccccc23)CN1C(=O)NC1CCCCC1 | 1 | 71.8 | 24.4 | 55 | 83.8 | 41.6 | 20.9 | 101 | 5.3 | 18.4 | – | – | – |
| CCCCCNC(=O)N1Cc2[nH]c3ccccc3c2C[C@@H]1C(=O)OC | 4.3 | 12.7 | 11.1 | 36.2 | 90.5 | – | 62.1 | 140 | 50.5 | – | – | 15.9 | 0.2 |
